aDG glyco act – increases alpha dystroglycan glycosylation. Pro5-aDG cells, alpha-DG glycosylation AlphaScreen (IIH6); 0% Pro5, 100% B10-LARGE cell signal. activation, % at 10 µM. AID 624168. 360,000 compounds, 0.22% hits;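 active = activation of at least 8% versus controls, or a plate z-score of at least 8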;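 also: Pro5 are CHO cells carrying HIG-tagged alpha-DG that lacks glycosylation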
procasp7 counter – activates human procaspase-7, counter-screen for procaspase-3 activators | 330,000 compounds, 0.093% hits | recombinant procaspase-7, Ac-DEVD-pNA absorbance 405 nm; D23A/D198A/D206A triple mutant, cannot self-cleave; scale: DMSO 0, 5 µM enzyme 100 | activation, % at 8.5 µM | AID 463210;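 active = percent activation above the screen-wide mean plus 3 SD, cut at about 25% in these data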
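System: Procaspase-7 triple mutant (PC-7 D3A); measure: % activation from two-timepoint absorbance difference, scaled to controls; times: 1 h compound preincubation, 2 h substrate cleavage, 25 °C; also added: Ac-DEVD-pNA substrate, 400 µM as added; measured by: Epi-absorbance of released pNA at 405 nm, two timepoints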
T cell HTS – modulates CD8 T cell binding to vesicles; 2C CD8+ T cell-vesicle binding, flow cytometry; hits give low values; response (vesicle binding), % at 7 µM; 330,000 compounds, 0.068% hits;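 active = response, share of CD8 T cells binding vesicles, and their 90th percentile fluorescence all below set limits, cut at about 80% in these data, passing the limit was not always enough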;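 also: values below 100% mean blocked vesicle binding to the CD8+ T cells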
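Read-out – percent CD8+ FL2 mean versus row control · System – murine 2C transgenic CD8+ T lymphocytes · Times – 1.5 h cell–vesicle binding at 37 °C, then 20 min icy labelling · Control set – naked vesicles low, QL9 vesicles with vehicle high · Detection – cytometric PE anti-B7-1 and Alexa647 anti-CD8 signals after 1% paraformaldehyde fixation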
procasp3 activ – activators of human procaspase-3; recombinant procaspase-3 D3A, Ac-DEVD-pNA absorbance 405 nm; activation, % at 8.5 µM; 330,000 compounds, 0.11% hits; P42574;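 active = activation above the mean of all tested compounds plus 3 SD, cut at about 21% in these data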;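 also: 0% = DMSO alone and 100% = DMSO wells spiked with extra 5 µM PC-3 D3A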
Target sequence (P42574 whole entry D9A/D28A/D175A): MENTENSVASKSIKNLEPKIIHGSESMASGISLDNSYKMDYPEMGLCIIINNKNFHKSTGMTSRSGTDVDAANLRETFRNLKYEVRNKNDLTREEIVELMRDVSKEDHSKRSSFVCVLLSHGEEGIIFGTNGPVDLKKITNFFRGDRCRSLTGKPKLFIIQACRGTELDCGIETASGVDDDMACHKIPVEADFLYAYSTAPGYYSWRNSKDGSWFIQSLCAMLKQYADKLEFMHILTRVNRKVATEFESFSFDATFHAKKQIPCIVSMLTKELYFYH
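Evaluation: percent activation relative to control range; Material: Procaspase-3 D3A mutant, all three cleavage aspartates alanine; Compound: single dose, 8.5 µM nominal compound, 0.8% DMSO; Replication: one well per compound; Signal: absorbance at 405 nm, 0 and 120 min; Schedule: 1 h preincubation plus 2 h reaction at 25 °C.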
GRK2 aptamer HTS – human GRK2 inhibition via aptamer displacement | P25098 | bead flow cytometry, FAM-aptamer displacement from GRK2 | inhibition of aptamer binding, % at 10 µM | 330,000 compounds, 0.59% hits;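 active = inhibition of aptamer binding above 40%, roughly 3 SD of noise, on plates passing a quality check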;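 also: median bead fluorescence of bound FAM aptamer so fluorescent compounds give negative values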
CaV13 FRET inh – Primary screen for inhibitors of IQ motif and Ca2+-dependent inactivation inhibitor domain binding in CACNA1D, Förster resonance energy transfer in living cells, … | inhibition, % at 12.3 µM | AID 743397 | 340,000 compounds, 0.098% hits | HEK cells, CFP/YFP FRET ICDI-IQ, plate reader, 10 min; percent FRET-ratio fall versus neutral wells;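 active = mean replicate inhibition of at least 30% and at least 1% of replicates passing that level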;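 also: 0% = median of the neutral control wells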
* hit, by the source's call; i = inactive; · = not tested or not shown; + = active, no number. Shown are actives, neighbours in structure and some others; about 1.1% of the full set was active somewhere.

SMILES	aDG glyco act	procasp7 counter	T cell HTS	procasp3 activ	GRK2 aptamer HTS	CaV13 FRET inh
Cc1ccc(CNC(=O)C2CC3Cn4c(nc5cc(Cl)c(Cl)cc54)C3N2C)o1 (stereo not drawn)	0.2	-3.0	695.0	0.9	3.0	-11.5
CC(C)(C)c1ccc(C#C[C@@H]2C=C[C@@H](O)[C@@H](COC(=O)Nc3ccccc3)O2)cc1	·	·	·	·	·	-11.5
Cn1c(CNC(=O)CNC(=O)c2ccc(F)cc2)cc(=O)n(C)c1=O	0.1	-1.4	0.0*	4.0	0.0	-3.4
COc1cccc(CNS(=O)(=O)c2ccccc2Br)c1	·	·	·	·	·	-5.2
COc1ccc(Cn2nnnc2C(c2cccs2)N2CCCCCC2)cc1 (stereo not drawn)	0.2	-2.0	52.3*	-7.2	0.0	-5.1
CC(/C=N/n1c(COc2ccccc2)n[nH]c1=S)=C\c1ccco1	-0.1	-13.7	511.5	-1.2	2.0	-2.4
CCn1c(C)nc2cc(C(=O)NNC(=O)CN(C)S(=O)(=O)c3ccc(NC(C)=O)cc3)ccc21	0.9	8.9	151.3	5.2	100.0*	-2.0
Cc1c(C)c2ccc(OC(C)C(=O)NC3CCN(Cc4ccccc4)CC3)cc2oc1=O (stereo not drawn)	0.1	5.4	777.3	5.2	0.0	-2.5
O=C1OCCN1C(=O)[C@H]1[C@H](c2ccc(Cl)cc2)C(c2ccccc2)=NN1c1ccccc1	-0.1	-5.3	·	-4.3	1.0	-7.9
CCN(CC)c1ccc2cc(C(N)=O)c(=N)oc2c1	-0.6	-25.7	461.9	-18.9	2.0	4.0
Cc1ccc(-n2c(-c3cccc(C)c3)n[nH]c2=S)cc1	1.3	-22.8	196.0	-9.8	0.0	-6.0
O=C(c1ccc(CNS(=O)(=O)c2ccccc2)cc1)N1CCN(c2ccccn2)CC1	-0.1	10.5	207.3	2.0	5.0	·
CCOC(=O)c1c(C)n(C)c2ccc(OCC(O)CN3CCC(C)CC3)cc12 (stereo not drawn)	0.2	11.6	332.2	0.3	0.0	40.1*
COc1ccc(C2C(C#N)=C(N)Oc3cc(O)ccc32)cc1Cl (stereo not drawn)	0.1	-2.0	271.7	-5.0	0.0	+
c1ccc(CN2CCCC3CC2c2ccccc23)cc1 (stereo not drawn)	·	·	·	·	·	-6.8
Cc1nnc(NC(=O)CSc2nccn2Cc2ccc(F)cc2)s1	0.1	-1.7	359.4	-4.6	42.0*	-6.4
Cc1cccn2c(=O)c3cc(C(N)=S)c(=N)n(CCCN4CCOCC4)c3nc12	-0.6	-18.9	789.6	-20.4	0.0	+
O=[N+]([O-])c1cccc(-c2n[nH]c(=S)n2-c2ccc(Br)cc2)c1	-0.1	-22.9	126.0	-9.9	1.0	54.9*
COC(=O)C1CCN(C(=O)c2cc(-c3ccco3)nc3ccccc23)CC1	0.7	-28.3	374.5	-16.1	76.0*	-19.4
CN(CC(=O)NCc1ccc(F)cc1)Cc1cccc(Cl)c1	0.1	10.9	274.0	5.9	0.0	-2.4
COc1nc(Nc2ccc(C(C)C)cc2)nc(OC)n1	1.2	7.7	0.0*	-4.6	1.0	·
O=C(N/N=C/c1ccc([N+](=O)[O-])s1)c1cccc(Br)c1	8.9*	5.0	257.9	7.7	0.0	-8.7
Cc1ccc2[nH]c3c(NCc4ccco4)ncnc3c2c1	4.7*	-8.5	i	-0.6	0.0	-3.2
COCCNC(=O)c1c[nH]c2ccc(S(=O)(=O)N3CCc4ccccc43)cc2c1=O	0.1	7.0	254.6	2.9	0.0	-7.3
CC(NCc1ccccc1Cl)C(=O)Nc1ccc(S(=O)(=O)N2CCCC2)cc1 (stereo not drawn)	0.0	1.4	0.0*	-1.2	0.0	-5.8
Cc1ccc(NC(=O)N2CC(C)OC(C)C2)cc1[N+](=O)[O-] (stereo not drawn)	·	·	·	·	·	-11.9
CCOC(=O)C1(CC2CCCCO2)CCN(S(=O)(=O)c2ccsc2)CC1 (stereo not drawn)	-0.2	5.3	489.8	7.1	0.0	-4.0
CCOc1ccc(S(=O)(=O)Nc2ccc(C(=O)N(CC)CC(=O)NCc3cccs3)cc2)cc1	-0.2	·	·	·	·	55.2*
Cc1cc(C)cc(NC(=O)c2ccc(NC(=O)c3ccco3)cc2)c1	0.0	-2.9	519.0	-0.1	0.0	·
